Results from ChEMBL document CHEMBL1133612, “Analogues of amonafide and azonafide with novel ring systems” (J Med Chem, 2000).

What was measured:
Format in all cases: functional, cell-based
UACC-375 = assay: Tested for inhibitory activity against human tumor cell line UA375 of melanoma using sulforhodamine B assay.
WiDr [1] = assay: Tested for inhibitory activity against a sensitive strain of human colon carcinoma WiDr using sulforhodamine B assay (it is MRP positive but non-P-glycoprotein).
MCF7 [2] = assay: Tested for inhibitory activity against human tumor cell line MCF7, a strain sensitive to doxorubicin of breast carcinoma using sulforhodamine B assay.
MCF7 [3] = assay: Tested for inhibitory activity against human tumor cell line MCF7, a strain resistant to mitoxantrone of breast carcinoma using sulforhodamine B assay.
L1210 [4] = assay: Tested for inhibitory activity against murine cell line […], a strain sensitive to doxorubicin using MTT assay.; conditions: Mus musculus
Procedure, shortened: (§1)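 Murine L1210 leukaemia cells were tested as a drug-sensitive strain and as a multiple drug-resistant strain that is P-glycoprotein positive. Growth inhibition in both strains was read by MTT assay.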

[5] = Tested for inhibitory activity against human tumor cell line A549 (a non small, drug resistant cell line that does not produce P-glycoprotein) of lung carcinoma using sulforhodamine B assay.
WiDr [6] = assay: Tested for inhibitory activity against a multi drug resistant (MDR) strain of human colon carcinoma WiDr using sulforhodamine B assay (it is MRP positive but non-P-glycoprotein).
MCF7 [7] = assay: Tested for inhibitory activity against human tumor cell line D40, a strain resistant to doxorubicin of breast carcinoma using sulforhodamine B assay.
L1210 [8] = assay: Tested for inhibitory activity against murine cell line […], a strain resistant to doxorubicin using MTT assay.; conditions: Mus musculus; procedure, shortened: as §1
OVCAR-3 [9] = assay: Tested for inhibitory activity against human tumor cell line OVCAR-3, a resistant ovarian carcinoma using sulforhodamine B assay.
L1210 [10] = assay: Tested for inhibitory activity against murine cell line […] leukemia, a strain sensitive to doxorubicin using MTT assay.; conditions: Mus musculus; procedure, shortened: as §1
OVCAR-3 [11] = assay: Tested for inhibitory activity against human tumor cell line OVCAR-3 a resistant ovarian carcinoma using sulforhodamine B assay.
L1210 [12] = assay: Tested for inhibitory activity against murine cell line […] leukemia, a strain resistant to doxorubicin using MTT assay.; conditions: Mus musculus; procedure, shortened: as §1

| Compound | IC50 (UACC-375) | IC50 (WiDr [1]) | IC50 (MCF7 [2]) | IC50 (L1210 [4]) | IC50 [5] | IC50 (WiDr [6]) | IC50 (MCF7 [7]) | IC50 (L1210 [8]) | IC50 (OVCAR-3 [9]) | IC50 (L1210 [10]) | IC50 (OVCAR-3 [11]) | IC50 (L1210 [12]) | IC50 (MCF7 [3]) |
| --- | --- | --- | --- | --- | --- | --- | --- | --- | --- | --- | --- | --- | --- |
| CN(C)CCN1C(=O)c2cccc3c2c(cc2c(N)cccc23)C1=O | 1.08 µM | 0.28 µM | 0.55 µM | 0.054 µM | 0.28 µM | 0.525 µM | 0.59 µM | 0.054 µM | 0.541 µM | – | – | – | 0.55 µM |
| CN(C)CCN1C(=O)c2cccc3c2c(cc2c(O)cccc23)C1=O | 0.54 µM | 0.32 µM | 0.625 µM | 0.81 µM | 0.42 µM | 0.5 µM | 0.56 µM | 1.35 µM | 0.81 µM | – | – | – | 0.34 µM |
| CN(C)CCN1C(=O)c2cc3cccnc3c3ccc(N)c(c23)C1=O | 0.117 µM | 0.16 µM | 0.27 µM | 0.233 µM | 0.17 µM | 0.21 µM | 0.31 µM | 0.186 µM | 0.466 µM | – | – | – | 0.31 µM |
| CN(C)CCN1C(=O)c2cccc3c2c(cc2cccc(Cl)c23)C1=O | 0.179 µM | 0.22 µM | 0.16 µM | 0.256 µM | 0.045 µM | 0.38 µM | 0.286 µM | 0.231 µM | 0.385 µM | – | – | – | 0.15 µM |
| CN(C)CCN1C(=O)c2cccc3c2c(cc2ncccc23)C1=O | 0.617 µM | 0.11 µM | 0.17 µM | – | 0.032 µM | 0.26 µM | 0.32 µM | – | – | 0.493 µM | 0.986 µM | 0.367 µM | 0.23 µM |
| CN(C)CCN1C(=O)c2cccc3c2c(cc2cccnc23)C1=O | 0.309 µM | 0.195 µM | 0.21 µM | 0.043 µM | 0.22 µM | 0.37 µM | 0.4 µM | 0.026 µM | 0.862 µM | – | – | – | 0.32 µM |
| CN(C)CCN1C(=O)c2cc(N)cc3cc4c(c(c23)C1=O)CCCC4 | 0.61 µM | 0.23 µM | 0.24 µM | 0.073 µM | 0.17 µM | 1.6 µM | 0.9 µM | 0.026 µM | 0.488 µM | – | – | – | 0.32 µM |
| CN(C)CCN1C(=O)c2c(N)ccc3cc4c(c(c23)C1=O)CCCC4 | 0.187 µM | 0.079 µM | 0.12 µM | 0.011 µM | 0.013 µM | 0.45 µM | 0.11 µM | 0.002 µM | 0.08 µM | – | – | – | 0.13 µM |
| CN(C)CCN1C(=O)c2cccc3cc(N)cc(c23)C1=O [AMONAFIDE] | – | – | – | – | 1.1 µM | – | – | – | – | – | – | – | – |
| CN(C)CCN1C(=O)c2cccc3cc4ccccc4c(c23)C1=O [AZONAFIDE] | – | – | – | – | 0.01 µM | – | – | – | – | – | – | – | – |
| O=C1c2c(O)ccc(O)c2C(=O)c2c(NCCNCCO)ccc(NCCNCCO)c21 [MITOXANTRONE] | – | 0.008 µM | 0.009 µM | 0.01 µM | 0.003 µM | – | – | – | 0.006 µM | – | – | – | – |

The next lines start with results.

| IC50 (UACC-375) | IC50 (WiDr [1]) | IC50 (MCF7 [2]) | IC50 (L1210 [4]) | IC50 [5] | IC50 (WiDr [6]) | IC50 (MCF7 [7]) | IC50 (L1210 [8]) | IC50 (OVCAR-3 [9]) | IC50 (L1210 [10]) | IC50 (OVCAR-3 [11]) | IC50 (L1210 [12]) | Compound | IC50 (MCF7 [3]) |
| --- | --- | --- | --- | --- | --- | --- | --- | --- | --- | --- | --- | --- | --- |
| 0.52 µM | 0.9 µM | 0.86 µM | 0.52 µM | 0.87 µM | 1.3 µM | 0.82 µM | 1.56 µM | 0.02 µM | – | – | – | COc1cccc2c1cc1c3c(cccc32)C(=O)N(CCN(C)C)C1=O | 0.9 µM |
| 0.564 µM | 0.24 µM | 0.22 µM | 0.197 µM | 0.22 µM | 0.42 µM | 0.5 µM | 0.165 µM | 0.564 µM | – | – | – | CN(C)CCN1C(=O)c2cccc3c2c(cc2ccccc23)C1=O | 0.28 µM |
| 4.27 µM | 1.2 µM | 1.7 µM | 0.984 µM | 0.85 µM | 1.5 µM | 1.3 µM | 1.53 µM | 4.27 µM | – | – | – | CN(C)CCN1C(=O)c2cc(NC(=O)C(C)(C)C)cc3cc4c(c(c23)C1=O)CCCC4 | 1 µM |
| 0.405 µM | 0.26 µM | 0.625 µM | 0.54 µM | 0.16 µM | 2.3 µM | 0.675 µM | 0.54 µM | 0.675 µM | – | – | – | CN(C)CCN1C(=O)c2cccc3c2c(cc2cccc(O)c23)C1=O | 0.39 µM |
| 0.223 µM | 0.13 µM | 0.1 µM | 0.011 µM | 0.018 µM | 0.22 µM | 0.23 µM | 0.008 µM | 0.07 µM | – | – | – | CN(C)CCN1C(=O)c2cccc3cc4c(c(c23)C1=O)CCCC4 | 0.15 µM |
| 0.132 µM | 0.031 µM | 0.04 µM | 0.06 µM | 0.032 µM | 0.24 µM | 0.13 µM | 0.036 µM | 0.048 µM | – | – | – | CC(=O)Nc1ccc2cc3c(c4c2c1C(=O)N(CCN(C)C)C4=O)CCCC3 | 0.04 µM |
| 0.244 µM | 0.24 µM | 0.13 µM | 0.054 µM | 0.037 µM | 0.46 µM | 0.29 µM | 0.05 µM | 0.068 µM | – | – | – | CN(C)CCN1C(=O)c2cccc3c2c(cc2cccc(N)c23)C1=O | 0.15 µM |
| 0.175 µM | 0.135 µM | 0.15 µM | 0.05 µM | 0.154 µM | 0.175 µM | 0.17 µM | 0.05 µM | 0.05 µM | – | – | – | CN(C)CCN1C(=O)c2cccc3c2c(cc2c([N+](=O)[O-])cccc23)C1=O | 0.18 µM |
| 0.513 µM | 0.02 µM | 0.06 µM | 0.769 µM | 0.022 µM | 0.11 µM | 0.08 µM | 0.513 µM | 0.513 µM | – | – | – | CN(C)CCN1C(=O)c2cccc3c2c(cc2c(Cl)cccc23)C1=O | 0.019 µM |
| 8.75 µM | 0.75 µM | 0.95 µM | 2.19 µM | 0.75 µM | 0.8 µM | 2 µM | 1.75 µM | 0.656 µM | – | – | – | CN(C)CCN1C(=O)c2c(NC(=O)C(C)(C)C)ccc3cc4c(c(c23)C1=O)CCCC4 | 1.3 µM |
| 0.751 µM | 0.8 µM | 0.36 µM | 0.751 µM | 0.95 µM | 2.4 µM | 0.62 µM | 0.501 µM | 0.626 µM | – | – | – | CN(C)CCN1C(=O)c2cccc3c2c(cc2cccc([N+](=O)[O-])c23)C1=O | 0.44 µM |
| 0.212 µM | 0.13 µM | 0.27 µM | 0.424 µM | 0.15 µM | 0.195 µM | 0.29 µM | 0.127 µM | 0.424 µM | – | – | – | CC(=O)Nc1ccc2c3c(cc4cccnc42)C(=O)N(CCN(C)C)C(=O)c13 | 0.27 µM |
| – | – | – | – | 0.022 µM | – | – | – | – | – | – | – | COc1cccc2c1C(=O)c1c(O)c3c(c(O)c1C2=O)C[C@@](O)(C(=O)CO)C[C@@H]3O[C@H]1C[C@H](N)[C@H](O)[C@H](C)O1 [DOXORUBICIN] | – |
